In data set [1] the target is T1, NAD-dependent protein deacetylase sirtuin-1 (Homo sapiens, UniProt Q96EB6).
T1 sequence (Q96EB6 whole entry): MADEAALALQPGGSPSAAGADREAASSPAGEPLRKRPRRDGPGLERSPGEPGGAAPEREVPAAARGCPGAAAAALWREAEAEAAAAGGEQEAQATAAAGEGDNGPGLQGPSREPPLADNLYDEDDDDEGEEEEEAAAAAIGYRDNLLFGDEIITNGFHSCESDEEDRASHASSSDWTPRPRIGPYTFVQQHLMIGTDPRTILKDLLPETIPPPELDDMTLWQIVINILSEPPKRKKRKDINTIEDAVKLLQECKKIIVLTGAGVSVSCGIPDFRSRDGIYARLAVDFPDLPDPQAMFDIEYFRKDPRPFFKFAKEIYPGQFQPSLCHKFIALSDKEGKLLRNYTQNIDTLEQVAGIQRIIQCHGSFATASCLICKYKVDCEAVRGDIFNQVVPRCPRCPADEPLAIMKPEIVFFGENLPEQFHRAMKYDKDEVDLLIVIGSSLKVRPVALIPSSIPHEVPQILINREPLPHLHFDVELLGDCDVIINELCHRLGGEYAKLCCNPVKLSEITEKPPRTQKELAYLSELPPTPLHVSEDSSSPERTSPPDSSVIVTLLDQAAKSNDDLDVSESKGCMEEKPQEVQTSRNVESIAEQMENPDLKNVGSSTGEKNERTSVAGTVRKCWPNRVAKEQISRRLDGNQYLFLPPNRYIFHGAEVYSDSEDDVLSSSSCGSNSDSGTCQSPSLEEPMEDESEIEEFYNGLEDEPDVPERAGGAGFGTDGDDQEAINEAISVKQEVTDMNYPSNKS
Put plainly: Inhibition of His6/GST-tagged human SIRT1 deacetylation activity using SIRT1 acetyl-lysine as substrate in presence of beta-NAD+ after 10 mins by reversed-phase HPLC analysis. The method in brief: (§1)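 Buffer: 50 mM Hepes pH 8.0, 137 mM NaCl, 2.7 mM KCl, 1 mM MgCl₂, 1 mM DTT, 0.5 mM β-NAD⁺, p53 380-384 K382-acetyl pentapeptide. SIRT1 runs use 0.3 mM peptide, 320 nM His₆- or GST-SIRT1, 10 min. SIRT2 runs use 0.39 mM peptide, 309 nM His₆-SIRT2, 12 min. Reactions run at 37 °C, quenched with HCl/acetic acid, read by C18 HPLC at 214 nm, turnover <10%. IC50 from Dixon plots.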

The target in data set [2] is T2, NAD-dependent protein deacetylase sirtuin-2 (Homo sapiens, UniProt Q8IXJ6).
T2 sequence (Q8IXJ6 whole entry): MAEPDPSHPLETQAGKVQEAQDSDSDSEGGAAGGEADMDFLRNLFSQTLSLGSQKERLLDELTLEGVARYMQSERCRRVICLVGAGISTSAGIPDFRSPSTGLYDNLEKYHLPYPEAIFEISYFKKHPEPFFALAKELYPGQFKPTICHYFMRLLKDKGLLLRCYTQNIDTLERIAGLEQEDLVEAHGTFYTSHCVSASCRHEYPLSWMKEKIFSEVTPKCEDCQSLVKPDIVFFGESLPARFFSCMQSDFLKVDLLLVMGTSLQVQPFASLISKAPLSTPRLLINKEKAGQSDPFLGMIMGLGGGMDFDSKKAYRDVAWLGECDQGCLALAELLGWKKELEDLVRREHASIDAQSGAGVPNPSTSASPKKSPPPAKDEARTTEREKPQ
Kind of data set: Inhibition of His6-tagged human SIRT2 deacetylation activity using SIRT1 acetyl-lysine as substrate in presence of beta-NAD+ after 12 mins by reversed-phase HPLC analysis. The method in brief:
as §1

For data set [3], the target named is T3, NAD-dependent protein deacetylase sirtuin-3, mitochondrial (Homo sapiens, UniProt Q9NTG7).
T3 sequence (Q9NTG7 whole entry): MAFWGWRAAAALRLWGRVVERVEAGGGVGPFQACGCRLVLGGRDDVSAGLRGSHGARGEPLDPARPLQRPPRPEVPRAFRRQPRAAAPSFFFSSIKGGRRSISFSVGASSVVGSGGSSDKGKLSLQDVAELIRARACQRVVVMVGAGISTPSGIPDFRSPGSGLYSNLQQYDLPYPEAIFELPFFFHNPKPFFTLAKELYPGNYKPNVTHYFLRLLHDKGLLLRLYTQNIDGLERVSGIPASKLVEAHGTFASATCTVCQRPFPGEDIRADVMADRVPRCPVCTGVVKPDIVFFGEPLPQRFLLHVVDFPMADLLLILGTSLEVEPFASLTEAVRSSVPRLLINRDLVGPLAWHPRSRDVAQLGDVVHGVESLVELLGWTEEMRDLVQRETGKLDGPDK
Put plainly: Inhibition of His6-tagged human SIRT3 deacetylation activity using SIRT3 acetyl-lysine as substrate substrate in presence of beta-NAD+ after 10 mins by reversed-phase HPLC analysis.

Data set [4] addresses NAD-dependent protein deacylase sirtuin-5, mitochondrial (Homo sapiens, UniProt Q9NXA8). Put plainly: Inhibition of His6-tagged human SIRT5 desuccinylation activity using succinyl-lysine as substrate in presence of beta-NAD+ after 5 mins by reversed-phase HPLC analysis. The conditions noted are these: in the assay text read “GST-tagged” for “His6-tagged”. The method in brief:
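GST-SIRT5 (370 nM) with 0.88 mM succinyl-lysine peptide and 0.8 mM β-NAD⁺ in 50 mM Hepes pH 8.0, 137 mM NaCl, 2.7 mM KCl, 1 mM MgCl₂, 1 mM DTT; 5 min at 37 °C. Stopped with 100 mM HCl/0.16 M acetic acid; C18 HPLC at 214 nm, turnover <10%; IC50 by Dixon plot.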

For data set [5], the target named is NAD-dependent protein deacylase sirtuin-6 (Homo sapiens, UniProt Q8N6T7). Kind of data set: Inhibition of His6-tagged human SIRT6 demyristoylation activity using myristoyl-lysine substrate in presence of beta-NAD+ after 12 mins by reversed-phase HPLC analysis. A digest of the protocol:
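His₆-SIRT6 (313 nM) with 0.02 mM myristoyl-lysine peptide and 0.2 mM β-NAD⁺ in Hepes pH 8.0 buffer with NaCl, KCl, MgCl₂ and 1 mM DTT; 12 min at 37 °C. Acid quench, C18 HPLC at 214 nm, turnover <10%; IC50 from Dixon plots.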

Data set [6] concerns the target T4, NAD-dependent protein deacetylase sirtuin-7 (Homo sapiens, UniProt Q9NRC8).
T4 sequence (Q9NRC8 whole entry): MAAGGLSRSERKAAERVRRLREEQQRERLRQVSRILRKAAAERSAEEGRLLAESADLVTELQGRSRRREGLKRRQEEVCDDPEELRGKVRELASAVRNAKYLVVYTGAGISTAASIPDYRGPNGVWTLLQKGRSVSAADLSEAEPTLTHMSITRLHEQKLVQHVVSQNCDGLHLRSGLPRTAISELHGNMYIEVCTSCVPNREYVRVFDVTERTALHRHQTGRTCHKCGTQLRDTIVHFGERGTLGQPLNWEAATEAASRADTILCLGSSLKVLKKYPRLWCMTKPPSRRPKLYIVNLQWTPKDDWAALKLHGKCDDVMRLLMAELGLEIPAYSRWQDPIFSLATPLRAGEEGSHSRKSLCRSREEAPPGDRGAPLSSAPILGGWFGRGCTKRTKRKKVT
Kind of data set: Inhibition of tRNA-activated His6-tagged human SIRT7 deacetylation activity using acetyl-lysine as substrate in presence of beta-NAD+ after 30 mins by reversed-phase HPLC analysis. The method in brief: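 His₆-SIRT7 (570 nM) with yeast tRNA (3-fold molar excess over enzyme) and RNase inhibitor (~1 U/μL). Substrate: 1.8 mM H3 12-24 K18-acetyl peptide with 3 mM β-NAD⁺, in 50 mM Hepes pH 8.0, 150 mM NaCl, 1 mM DTT, no KCl or MgCl₂; 30 min at 37 °C. Acid quench, C18 HPLC at 214 nm; IC50 by Dixon plot.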

Data set [7] can be described thus: Enzymatic stability assessed as pronase (unknown origin)-mediated compound hydrolysis at pH 7.3 measured up to 30 mins by HPLC method. Type of data set: ADME, Homo sapiens. To be noted: buffer, pH 7.3, 0.5 h. The method in brief: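 Compound solution in water (160 μM) mixed 1:1 with Streptomyces griseus pronase (8 ng/μL) in 100 mM Tris·HCl pH 7.3 at 37 °C. Aliquots quenched with 1.0 M acetic acid at 0, 2.5, 5, 10, 20 and 30 min, then C18 RP-HPLC at 214 nm; mean of two measurements.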

The target of data set [8] is T5, NAD-dependent protein deacetylase sirtuin-1 (Homo sapiens) (UniProt Q96EB6).
T5 sequence (whole entry): T1 sequence (Q96EB6 whole entry)
Put plainly: Inhibition of SIRT1 deacetylation activity in human HCT116 cells assessed as increase in acetylated p53 K382 level by Western blot analysis. The format is cell-based. The conditions noted are these: HCT-116. The method in brief:
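HCT116 cells (5 x 10⁵) in McCoy 5A with 10% FBS, treated 8 h at 37 °C at 0, 0.5, 2, 10, 50 and 100 μM final (water stock). Lysates run on SDS-PAGE, transferred to PVDF, probed with anti-acetyl-p53 K382 and anti-p53, HRP secondary, ECL detection.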
A general note: Immunoblotting shows a protein as a band on a membrane.

Data set [9] concerns MCF7. Put plainly: Antiproliferative activity against human MCF7 cells assessed as cell growth inhibition measured up to 72 hrs by MTT assay. Type of data set: functional, cell-based. A digest of the protocol: (§2)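 MCF-7 cells, 5 x 10³ per well, grown overnight in DMEM with 10% FBS, then exposed at 37 °C to 0, 5, 12.5, 25, 50 or 100 μM final (water stock) for 24, 48 or 72 h. Afterwards, PBS wash, MTT at 0.5 mg/mL final for 4 h at 37 °C, DMSO solubilization, absorbance at 568 nm; mean of five measurements.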

For the next data set, the system named is SK-MEL-2. Put plainly: Antiproliferative activity against human SK-MEL-2 cells assessed as cell growth inhibition measured up to 72 hrs by MTT assay. Type of data set: functional, cell-based. A digest of the protocol:
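SK-MEL-2 melanoma cells, 5 x 10³ per well, grown overnight in MEM with 10% FBS, then exposed at 37 °C to 0, 5, 12.5, 25, 50 or 100 μM final (water stock) for 24, 48 or 72 h. Afterwards, PBS wash, MTT at 0.5 mg/mL final for 4 h at 37 °C, DMSO solubilization, A568 read; mean of five measurements.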

Data set [10] has as its system MCF7. Put plainly: Antiproliferative activity against human MCF7 cells assessed as cell growth inhibition at 100 uM measured after 72 hrs by MTT assay relative to control. The conditions noted are these: MCF7, 72 h, read-out: GI. Type of data set: functional. The method in brief: as §2
Background: Formazan colour is commonly taken as a measure of viable cells.

Results on 10 compounds are retold here after ChEMBL document CHEMBL4627291, “A bicyclic pentapeptide-based highly potent and selective pan-SIRT1/2/3 inhibitor harboring Nε-thioacetyl-lysine” (Bioorg Med Chem, 2020).

The structures appear in SMILES notation.

NAD-dependent protein deacylase sirtuin-5, mitochondrial, sequence (Q9NXA8 whole entry): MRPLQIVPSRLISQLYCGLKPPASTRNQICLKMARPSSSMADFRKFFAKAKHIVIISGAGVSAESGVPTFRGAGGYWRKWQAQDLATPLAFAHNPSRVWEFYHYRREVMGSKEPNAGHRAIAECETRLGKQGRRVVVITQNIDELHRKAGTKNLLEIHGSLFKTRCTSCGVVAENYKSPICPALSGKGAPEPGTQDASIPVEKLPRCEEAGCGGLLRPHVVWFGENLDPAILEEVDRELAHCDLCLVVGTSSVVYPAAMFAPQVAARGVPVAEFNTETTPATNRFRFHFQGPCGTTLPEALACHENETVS
NAD-dependent protein deacylase sirtuin-6, sequence (Q8N6T7 whole entry): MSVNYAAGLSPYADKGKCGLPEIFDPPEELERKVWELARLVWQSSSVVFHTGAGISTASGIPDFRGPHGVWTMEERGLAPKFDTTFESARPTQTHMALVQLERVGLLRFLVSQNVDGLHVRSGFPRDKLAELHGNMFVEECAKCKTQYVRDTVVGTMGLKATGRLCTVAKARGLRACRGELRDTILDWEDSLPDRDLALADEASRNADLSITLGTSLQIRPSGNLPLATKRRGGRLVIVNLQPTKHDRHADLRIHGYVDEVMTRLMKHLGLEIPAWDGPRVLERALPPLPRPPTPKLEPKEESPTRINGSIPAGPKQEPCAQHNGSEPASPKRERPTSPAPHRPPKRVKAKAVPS

The term IC50 denotes the point on the concentration scale where inhibition reaches its midpoint. Consider `CSCC[C@@H]1NC(=O)[C@@H](NC(=O)[C@H](CCCCNC(C)=S)NC(=O)[C@H](CCCCN)NC(=O)[C@H](Cc2c[nH]cn2)NC(C)=O)Cc2ccc(cc2)OCCCCCCCCCCNC1=O`, for which the results for the IC50 in data set [1], in data set [2] and in data set [3] were 56.7 µM, 17.9 µM and 13.1 µM, respectively.
As to `CSCC[C@@H]1NC(=O)[C@@H](NC(=O)[C@H](CCCCNC(C)=S)NC(=O)[C@H](CCCCN)NC(=O)[C@H](Cc2c[nH]cn2)NC(C)=O)Cc2ccc(cc2)OCCCNC1=O`, the results for the IC50 in data set [1] and in data set [2] were 34.3 µM and 60.8 µM, respectively.
As for `CSCC[C@H](NC(=O)[C@H](CC(C)C)NC(=O)[C@H](CCCCNC(C)=S)NC(=O)[C@@H]1Cc2ccc(cc2)OCCCCCCCCCCC(=O)N[C@@H](Cc2c[nH]cn2)C(=O)N1)C(N)=O`, the concentration for half-maximal inhibition (IC50) stood at 1.25 µM in data set [1], 4.31 µM in data set [2] and 1.1 µM in data set [3].
On to `CSCC[C@@H]1NC(=O)[C@@H](NC(=O)[C@H](CCCCNC(C)=S)NC(=O)[C@H](CCCCN)NC(=O)[C@H](Cc2c[nH]cn2)NC(C)=O)Cc2ccc(cc2)OCCCCCNC1=O`, for which the values for the concentration for half-maximal inhibition (IC50) in data set [1] and in data set [2] were 13.6 µM and 115 µM, respectively.
In the case of `CSCC[C@H](NC(=O)[C@H](CC(C)C)NC(=O)[C@H](CCCCNC(C)=S)NC(=O)[C@@H]1Cc2ccc(cc2)OCCCCCC(=O)N[C@@H](Cc2c[nH]cn2)C(=O)N1)C(N)=O`, the figures for the IC50 in [1] and in [2] were 0.646 µM and 1.03 µM, respectively.
In the case of `CSCC[C@@H]1NC(=O)[C@@H](NC(=O)[C@H](CCCCNC(C)=S)NC(=O)[C@@H]2Cc3ccc(cc3)OCCCC(=O)N[C@@H](Cc3c[nH]cn3)C(=O)N2)Cc2ccc(cc2)OCCCCCNC1=O`, the IC50 is 0.54 µM in data set [1]; 0.253 µM in data set [2]; 0.72 µM in data set [3]; 443 µM in data set [4]; 390 µM in data set [5]; 78.9 µM in data set [6]. Besides, the Stability entry in data set [7] was “Stable”. In addition, the inhibition entry in data set [8] was “Dose-dependent effect”. For the same compound, the Activity result in the data set on MCF7 [9] and in the data set with SK-MEL-2 was “Dose-dependent effect” throughout.
Take `CSCC[C@H](NC(=O)[C@H](CC(C)C)NC(=O)[C@H](CCCCNC(C)=S)NC(=O)[C@@H]1Cc2ccc(cc2)OCCCC(=O)N[C@@H](Cc2c[nH]cn2)C(=O)N1)C(N)=O`: the values for the concentration for half-maximal inhibition (IC50) in data set [1], in [2] and in data set [3] were 0.171 µM, 0.68 µM and 0.75 µM, respectively.
As for `CC/C(=C(\c1ccccc1)c1ccc(OCCN(C)C)cc1)c1ccccc1` [TAMOXIFEN], the inhibition of growth at 100 µM in the data set on MCF7 [10] was over 80%.
With `CSCC[C@@H]1NC(=O)[C@@H](NC(=O)[C@H](CCCCNC(C)=S)NC(=O)[C@H](CCCCN)NC(=O)[C@H](Cc2c[nH]cn2)NC(C)=O)Cc2ccc(cc2)OCCCCCCCNC1=O`, the IC50 in [1] worked out at 22.6 µM; in data set [2], 25.5 µM; in data set [3] it was 217 µM.
For `CSCC[C@H](NC(=O)[C@H](CC(C)C)NC(=O)[C@H](CCCCNC(C)=S)NC(=O)[C@@H]1Cc2ccc(cc2)OCCCCCCCC(=O)N[C@@H](Cc2c[nH]cn2)C(=O)N1)C(N)=O`, the concentration for half-maximal inhibition (IC50) in data set [1] worked out at 0.673 µM; in [2], 1.33 µM.
